Where no end group is shown, it is not given here. ROX = carboxy-X-rhodamine
Assays:
[1] = tested on: IL-2; assay: Sandwich assay for IL-2; type: binding, human; conditions: for detection of IL-2 in sandwich assay: capture bead-4 plus detection ROX-5, 50 nM IL-2, deionized water; for bead fluorescence in sandwich assay before protein addition: capture bead-4 plus detection ROX-5, deionized water, no IL-2
[2] = Unspecific interaction between capture and detection β-body; type: binding
Outline: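 Capture β-body was covalently linked to PEGA1900 beads and mixed in solution with purified ROX-labelled detection β-body, with no target protein added. For the IL-1β pair, incubation was in deionised water in glass vials for 3 h. Beads were then imaged by wide-field fluorescence microscopy for ROX at 560/14 nm excitation and 605/52 nm emission.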

[3] = tested on: IL-6; assay: Sandwich assay for IL-6; type: binding, human; conditions: capture 6 / ROX-labeled 7, with 0.05–0.1 M urea, 20 nM IL-6
[4] = tested on: IL-1α; assay: On-bead binding specificity test; design: species or system human; conditions: 50 nM ROX-IL-1α, PEGA beads, Figure 4B
[5] = molecular target: T1, IL-1β (Homo sapiens, UniProt P01584); assay: On-bead binding assay by fluorescence microscopy; conditions: on PEGA beads, 50 nM ROX-IL-1β
Outline: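 Human IL-1β came from a codon-optimised gene with an N-terminal His-tag, expressed in E. coli BL21(DE3) and purified by Ni-NTA then size exclusion in PBS. It was labelled with 3 equiv ROX-NHS for 1 h at room temperature, excess dye removed on G-25 gel filtration, and quantified by 660 nm protein assay. Acetylated beads without β-body served as negative control. ROX read at 560/14 nm excitation and 605/52 nm emission.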

[6] = molecular target: T1, IL-1β; assay: On-bead microplate equilibrium binding assay, IL-1β
Outline: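 Human IL-1β, N-terminal His-tag, expressed in E. coli BL21(DE3), purified by Ni-NTA and size exclusion. Labelled with 3 equiv ROX-NHS for 1 h at room temperature, free dye removed on G-25. Three compound-bearing PEGA beads per well, in triplicate. Two-fold dilutions from 10 μM in 5 mM phosphate buffer, overnight incubation. ROX fluorescence imaged at 2 ms exposure. Kd from one-site nonlinear fit.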

[7] = molecular target: T1, IL-1β; assay: Sandwich assay for IL-1β; type: binding; conditions: capture 10 with detection ROX-2, 50 nM IL-1β, deionized water
[8] = molecular target: T2, GFP (Aequorea victoria, UniProt P42212, F64L/H231L/S65T); assay: Binding of GFP from E. coli cell lysate to β-body beads; conditions: beads with lysed E. coli cells expressing GFP
Outline: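 PEGA beads carrying the test compound incubated with lysed E. coli cells expressing GFP. Bead-bound GFP imaged by wide-field fluorescence microscopy (ex 482/18 nm, em 520/28 nm). For capture, beads washed with water, bound GFP eluted with PBS, and the eluate analysed by SDS-PAGE alongside the whole-cell lysate.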

[9] = molecular target: T2, GFP; assay: On-bead microplate equilibrium binding assay, GFP
Outline: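 Three equal-sized PEGA beads bearing the test compound per well, in triplicate. Purified His-tagged GFP in Milli-Q water, two-fold serial dilutions from 20 μM. Incubated overnight at room temperature to equilibrium. Per-bead fluorescence quantified by microscopy (1 ms exposure, GFP filter set). Kd from a one-site specific binding nonlinear regression fit; points average 3–6 measurements.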

[10] = molecular target: T2, GFP; assay: On-bead binding assay by fluorescence microscopy; conditions: on PEGA beads, 50 nM GFP
Outline: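 Recombinant N-terminally His-tagged GFP expressed in E. coli BL21(DE3), purified by Ni-NTA then size exclusion in PBS pH 7.4. Concentration from A490 (ε 55 000 M–1 cm–1). PEGA beads bearing the test compound placed in microplate wells with 50 nM GFP. N-acetylated beads served as negative control. Bead fluorescence imaged by microscopy (ex 482/18 nm, em 520/28 nm).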

[11] = molecular target: T2, GFP; assay: Affinity purification of GFP from cell lysate on PEGA-β-body column, SDS-PAGE; conditions: packed PEGA column, washed with water, eluted with PBS
Outline: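 GFP from Aequorea victoria, with an N-terminal His-tag, was expressed in E. coli BL21(DE3) from a pET plasmid. Culture was in LB with 100 μg/mL ampicillin at 37 °C to mid-exponential phase, then induced with 1 mM IPTG for 18 h at 20 °C. Cells were lysed in 50 mM Tris, 0.5 M NaCl, pH 8.0 with lysozyme and sonication, then clarified. SDS-PAGE gels were Coomassie-stained.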

[12] = molecular target: human recombinant IL-2 (ProSpec) (human, UniProt P60568 21-153); assay: on-bead fluorescence microscopy
Sequence of human recombinant IL-2 (ProSpec) (P60568 21-153): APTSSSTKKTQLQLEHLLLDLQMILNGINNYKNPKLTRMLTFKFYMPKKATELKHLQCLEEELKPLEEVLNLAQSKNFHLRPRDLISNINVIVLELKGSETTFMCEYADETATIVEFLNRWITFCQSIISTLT

ROX-TRTLTYTEPGITQTKTEAG [ROX-5]
detection of IL-2 in sandwich assay [1]: fluorescent beads were then observed exclusively after addition of 50 nM of IL-2 | bead fluorescence in sandwich assay before protein addition [1]: no observation of fluorescence on the beads

ROX-TMTDTDTYPGFTDTLTHAG [ROX-7]
unspecific interaction between capture and detection peptide at surface of beads ([2]; capture 6 / ROX-labeled 7 (IL-6 pair), no urea): some unspecific interaction | fluorescence from beads with IL-6 added [3]: remained strongly fluorescent

ETDTYTETYPGRTITWTITDG [β-body 2]
binding of ROX-labeled IL-1α to β-body beads (specificity) [4]: no interaction | binding of ROX-labeled IL-1β to β-body beads [5]: binding was observed

NTVTNTMTRPGVTETVTQTDG [β-body 4]
detection of IL-2 in sandwich assay [1]: fluorescent beads were then observed exclusively after addition of 50 nM of IL-2 | bead fluorescence in sandwich assay before protein addition [1]: no observation of fluorescence on the beads

TWTETYTWTEPGDTQTLTITNTG [β-body 3]
Kd [6]: 0.61 ± 0.05 µM

ROX-ETDTYTETYPGYTSTWTITDG [ROX-2]
unspecific binding of detection peptide to capture peptide ([2]; ROX-labeled 2 / capture 3 (IL-1β pair)): could not be prevented without affecting at the same time the binding of IL-1β | detection of IL-1β in sandwich assay [7]: enabled us to also detect IL-1β in nanomolar concentrations

TETKTVTITRPKMTWTFTHTVTG [β-body 1]
binding of GFP from cell lysate [8]: binding was observed | transfer of fluorescence from lysate to beads [8]: quantitatively transferred from the lysate to the beads | Kd [9]: 0.184 ± 0.0286 µM | binding of GFP to β-body beads [10]: binding was observed | purification of GFP from cell lysate [11]: a significant up-concentration of GFP was achieved with removal of the majority of other proteins in the cell lysate

{ROX}-TRTLTYTEPGITQTKTEAG (designed binder) [ROX-labeled β-body 5]
binding result [12]: binds
